Data: ChEMBL document CHEMBL1148198, “Inhibition of HIV-1 envelope-mediated fusion by synthetic batzelladine analogues” (J Nat Prod, 2004)
Calls of active or inactive are those of the source. The rule behind the calls is not given here.

system: Human immunodeficiency virus 1; assay: (§1) Inhibition of HIV1 envelope glycoprotein gp160-mediated cell fusion by cell-cell fusion assay
In short: (§2)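 Cell-cell fusion driven by HIV-1 Env from LAV (X4) and SF162 (R5) strains. Inhibitor added to wells at increasing concentrations; run in duplicate on at least two separate days. Percent fusion fitted by nonlinear least squares to % fusion = 100/(1 + KA[I]), where KA is the equilibrium association constant for inhibitor binding to gp120.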

Question: For CCCCCCCCC[C@H]1C[C@H]2CC[C@H]3C(C(=O)OCCCCCCCCOC(=O)C4=C(C)NC5=[N+]6[C@H](CC[C@@H]46)C[C@H](CCCCCCCCC)N5)=C(C)NC(=[N+]23)N1, which Activity is on record?
Answer: inactive

Question: For CCCCCCCCC[C@H]1C[C@H]2CC[C@H]3C(C(=O)OCc4ccc(COC(=O)C5=C(C)NC6=[N+]7[C@H](CC[C@@H]57)C[C@H](CCCCCCCCC)N6)cc4)=C(C)NC(=[N+]23)N1, which Activity is on record?
Answer: inactive

system: not listed separately; assay: as §1; parameters: species or system Human immunodeficiency virus 1; in short: as §2

Question: With C=CCOC(=O)C1=C(CCCCC[C@@H](C)O[Si](C)(C)C(C)(C)C)NC2=[N+]3[C@H](CC[C@@H]13)C[C@H](C)N2 as the molecule, how does the IC50 read?
Answer: 4.5 µM

Question: Which IC50 does the source give for CC(=O)CC(=O)O[C@@H](C)CCCCC[C@H]1C[C@H]2CC[C@H]3C[C@@H](C)NC(=[N+]23)N1 here?
Answer: 5.3 µM

Question: Which IC50 does the source give for CCCCCCCCC[C@H](O)C[C@@H]1CC[C@H]2C(C(=O)O[C@H](C)CCCCC[C@H]3C[C@H]4CC[C@H]5C[C@@H](C)NC(=[N+]45)N3)=C(C)NC(N)=[N+]12 here?
Answer: 6.2 µM

Question: For CCCCCCCCC[C@@H]1C[C@@H]2CC[C@H]3[C@H](C(=O)O[C@H](C)CCCCC[C@@H]4C[C@@H]5CC[C@@H]6C[C@H](C)NC(=[N+]65)N4)[C@@H](C)NC(=[N+]23)N1, which IC50 is on record?
Answer: 3 µM

Question: Which IC50 does the source give for CCCCCCCCC[C@H](O)C[C@@H]1CC[C@H]2C(C(=O)O[C@@H](C)CCCCC[C@@H]3C[C@@H]4CC[C@@H]5C[C@H](C)NC(=[N+]54)N3)=C(C)NC(N)=[N+]12 here?
Answer: 7.7 µM

Question: With CC(=O)CC(=O)O[C@@H](C)CCCCC[C@@H]1C[C@@H]2CC[C@@H]3C[C@H](C)NC(=[N+]32)N1 as the molecule, how does the IC50 read?
Answer: 17 µM

Question: Which IC50 does the source give for CCCCCCCCC[C@@H]1C[C@@H]2CC[C@H]3C(C(=O)OC(C)(C)C)=C(C)NC(=[N+]23)N1 here?
Answer: 3.5 µM

Question: For CCCCCCCCC[C@@H]1C[C@@H]2CC[C@H]3C(C(=O)O[C@@H](C)CCCCC[C@@H]4C[C@@H]5CC[C@@H]6C[C@H](C)NC(=[N+]65)N4)=C(C)NC(=[N+]23)N1, which IC50 is on record?
Answer: 1.8 µM

Question: With CCCCCCCCC[C@@H]1C[C@@H]2CCC3=C(C(=O)O[C@H](C)CCCCC[C@@H]4C[C@@H]5CC[C@@H]6C[C@H](C)NC(=[N+]65)N4)[C@@H](C)NC(=[N+]32)N1 as the molecule, how does the IC50 read?
Answer: 0.8 µM

Question: Which IC50 does the source give for CCCCCCCCC[C@@H]1C[C@@H]2CC[C@H]3[C@H](C(=O)O[C@H](C)CCCCC[C@@H]4C[C@@H]5CC[C@@H]6C[C@H](C)NC(=[N+]65)N4)[C@H](C)NC(=[N+]23)N1 here?
Answer: 2.5 µM

system: Human immunodeficiency virus 1; assay: Inhibition of HIV1 envelope glycoprotein gp160-mediated cell fusion at 100 µM by cell-cell fusion assay

Question: Which Activity does the source give for CCCCCCCCCC1=C(C(=O)OCc2ccc(COC(=O)C3=C(CCCCCCCCC)NC4=[N+]5[C@H](CC[C@@H]35)C[C@H](CCCCCCC)N4)cc2)[C@@H]2CC[C@@H]3C[C@H](CCCCCCC)NC(=[N+]32)N1 here?
Answer: inactive

Question: For CCCCCCCCC[C@H]1C[C@H]2CC[C@H]3C(C(=O)OCc4ccc(COC(=O)C5=C(C)NC6=[N+]7[C@H](CC[C@@H]57)C[C@H](CCCCCCCCC)N6)cc4)=C(C)NC(=[N+]23)N1, which Activity is on record?
Answer: inactive
